Test results from PMC6684861 (Traffic (Copenhagen, Denmark), 2018).
Primed or numbered codes have the meaning given here. No end group written: not given here. FITC′ = fluorescein isothiocyanate label

What was measured:
[1] = tested on: U2OS cells; details: compared with pol λ in U2OS cells; ref [24]; cited from earlier work
[2] = tested on: Impα; details: ref [24]; cited from earlier work
[3] = biological target: ImpαΔIBB (Mus musculus, UniProt P52293); test: X-ray crystallography of ImpαΔIBB-NLS peptide complexes; type: binding, murine; details: estimated from electron density
Procedure, shortened: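 ImpαΔIBB (15 mg/ml in 20 mM Tris pH 7.8, 125 mM NaCl, 5 mM DTT) was mixed with test NLS peptide at 1.25:1 molar excess. Crystals were grown by hanging-drop vapor diffusion. For two complexes the mother liquor was 0.7 or 0.8 M sodium citrate with 0.1 M HEPES pH 7.0. Rfree used 5% of reflections excluded from refinement. Geometry was checked with MolProbity.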

[4] = tested on: U2OS cells; test: Nuclear/cytosolic ratio of pol X-GFP adducts in transfected U2OS cells; type: cell-based, human; details: among the four mammalian enzymes, in the cell-types investigated
Procedure, shortened: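 U2OS cells in RPMI 1640 with 10% FBS (37 °C, 5% CO2) were seeded at 10,000 cells/chamber. They were transfected (Lipofectamine 2000, 1:4 DNA:reagent) with wild-type or NLS-mutant polymerase-GFP plasmids, then fixed at 24 h (3.7% formaldehyde), permeabilized and stained with CellMask and a nuclear stain. Confocal GFP intensity was measured in nuclear and cytoplasmic ROIs of ≥30 cells/construct. Ratios were averaged with ±2 SD outliers removed, then analysed by ANOVA/Tukey.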

| occupancy of the minor binding pocket [3] | Substance | nuclear/cytosolic ratio of pol β [1] | binding affinity of NLS for the minor binding pocket of Impα [2] | extent of nuclear localization, in words [4] |
| --- | --- | --- | --- | --- |
|  | DNA polymerase β [pol β] | ~ 3 | highly selective binding affinity for the minor binding pocket of Impα |  |
| ~ 70% | pol λ NLS: bipartite N-terminal NLS of pol λ (KAFPKRQKIHADASSKVLAKIPRREEGK-{FITC′}) |  |  | greatest extent of nuclear localization |
